Laboratory results as given in ChEMBL document CHEMBL1129264, “Mercaptoacyl dipeptides as orally active dual inhibitors of angiotensin-converting enzyme and neutral endopeptidase” (1996).

Assays:
Assay type in all cases: organism-based
[1] = target: T1, Angiotensin-converting enzyme (Rattus norvegicus) (UniProt P47820); test: Compound was tested for plasma inhibition of Angiotensin I converting enzyme activity in the conscious rat. Expressed as Inhibition of AI pressor response at 2 hr at a dose of 11.7 mg/kg po; set-up: dose 11.7 mg/kg
T1 sequence (whole entry): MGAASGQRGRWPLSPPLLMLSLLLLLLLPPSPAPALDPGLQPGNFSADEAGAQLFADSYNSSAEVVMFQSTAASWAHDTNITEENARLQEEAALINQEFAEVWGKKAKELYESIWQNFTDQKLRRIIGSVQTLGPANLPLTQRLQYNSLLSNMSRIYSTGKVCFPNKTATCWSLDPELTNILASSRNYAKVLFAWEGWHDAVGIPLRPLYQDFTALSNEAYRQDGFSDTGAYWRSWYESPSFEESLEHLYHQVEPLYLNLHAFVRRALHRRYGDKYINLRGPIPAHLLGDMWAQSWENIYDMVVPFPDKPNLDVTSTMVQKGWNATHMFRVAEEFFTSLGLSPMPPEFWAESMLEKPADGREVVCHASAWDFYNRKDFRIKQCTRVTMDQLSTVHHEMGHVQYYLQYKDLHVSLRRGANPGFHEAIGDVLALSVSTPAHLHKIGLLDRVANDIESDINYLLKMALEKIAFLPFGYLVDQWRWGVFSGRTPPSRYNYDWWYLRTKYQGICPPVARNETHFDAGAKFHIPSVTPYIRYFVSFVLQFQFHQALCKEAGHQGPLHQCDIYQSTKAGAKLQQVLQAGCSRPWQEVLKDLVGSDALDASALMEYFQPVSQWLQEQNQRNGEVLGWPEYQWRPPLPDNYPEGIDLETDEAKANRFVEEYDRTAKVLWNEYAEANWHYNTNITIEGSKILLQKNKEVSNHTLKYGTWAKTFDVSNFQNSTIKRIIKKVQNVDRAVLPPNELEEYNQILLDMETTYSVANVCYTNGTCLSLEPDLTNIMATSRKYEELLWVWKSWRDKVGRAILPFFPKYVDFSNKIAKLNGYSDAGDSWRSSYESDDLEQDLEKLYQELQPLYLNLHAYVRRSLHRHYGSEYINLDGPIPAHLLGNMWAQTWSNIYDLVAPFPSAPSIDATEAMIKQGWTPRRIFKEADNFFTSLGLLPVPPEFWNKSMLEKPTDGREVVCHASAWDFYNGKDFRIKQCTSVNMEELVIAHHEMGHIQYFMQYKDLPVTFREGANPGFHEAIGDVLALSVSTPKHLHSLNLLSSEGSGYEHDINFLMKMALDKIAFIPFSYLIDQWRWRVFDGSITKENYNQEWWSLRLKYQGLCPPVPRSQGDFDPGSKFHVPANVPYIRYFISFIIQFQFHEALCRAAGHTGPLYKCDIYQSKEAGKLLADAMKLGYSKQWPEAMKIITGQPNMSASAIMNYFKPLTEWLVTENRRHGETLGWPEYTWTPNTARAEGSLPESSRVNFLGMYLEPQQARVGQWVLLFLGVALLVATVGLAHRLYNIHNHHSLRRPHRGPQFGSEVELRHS
Outline: (§1)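 Male conscious normotensive Sprague-Dawley rats (275-390 g), given femoral arterial and venous catheters under methohexital sodium (75 mg/kg ip) anesthesia. Next day, pressor responses to three angiotensin-I challenges (300 ng/kg iv) recorded by direct arterial pressure. Compound then dosed orally, and AI challenge repeated at set times. Each post-dose response compared with the mean of the three baseline responses, giving % inhibition.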

[2] = target: T1, Angiotensin-converting enzyme (Rattus norvegicus); test: Compound was tested for plasma inhibition of Angiotensin I converting enzyme activity in the conscious rat. Expressed as Inhibition of AI pressor response at 6 hr at a dose of 11.7 mg/kg po; set-up: dose 11.7 mg/kg
Outline: (§2)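 Male conscious normotensive Sprague-Dawley rats (275-390 g), prepared under methohexital sodium (75 mg/kg ip) with femoral arterial and venous catheters. The next day, pressor responses to three angiotensin-I challenges (300 ng/kg iv) were recorded. Compound was then given orally and angiotensin-I challenges were repeated at set times. Percent inhibition is relative to the mean of the three baseline responses.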

[3] = target: T1, Angiotensin-converting enzyme (Rattus norvegicus); test: Compound was tested for plasma inhibition of Angiotensin I converting enzyme activity in the conscious rat. Expressed as Inhibition of AI pressor response at 4 hr at a dose of 11.7 mg/kg po; set-up: dose 11.7 mg/kg; outline: as §1
[4] = target: T1, Angiotensin-converting enzyme (Rattus norvegicus); test: Compound was tested for plasma inhibition of Angiotensin I converting enzyme activity in the conscious rat. Expressed as Inhibition of AI pressor response at 1 hr at a dose of 11.7 mg/kg po; set-up: dose 11.7 mg/kg; outline: as §1
[5] = target: T1, Angiotensin-converting enzyme (Rattus norvegicus); test: Compound was tested for plasma inhibition of Angiotensin I converting enzyme activity in the conscious rat. Expressed as Inhibition of AI pressor response at 1 hr at a dose of 13.1 mg/kg po; set-up: dose 13.1 mg/kg; outline: as §1
[6] = target: T1, Angiotensin-converting enzyme (Rattus norvegicus); test: Compound was tested for plasma inhibition of Angiotensin I converting enzyme activity in the conscious rat. Expressed as Inhibition of AI pressor response at 2 hr at a dose of 13.1 mg/kg po; set-up: dose 13.1 mg/kg; outline: as §1
[7] = target: T1, Angiotensin-converting enzyme (Rattus norvegicus); test: Compound was tested for plasma inhibition of Angiotensin I converting enzyme activity in the conscious rat. Expressed as Inhibition of AI pressor response at 4 hr at a dose of 13.1 mg/kg po; set-up: dose 13.1 mg/kg; outline: as §2
[8] = target: T1, Angiotensin-converting enzyme (Rattus norvegicus); test: Compound was tested for plasma inhibition of Angiotensin I converting enzyme activity in the conscious rat. Expressed as Inhibition of AI pressor response at 6 hr at a dose of 13.1 mg/kg po; set-up: dose 13.1 mg/kg; outline: as §2
[9] = target: T1, Angiotensin-converting enzyme (Rattus norvegicus); test: Compound was tested for plasma inhibition of Angiotensin I converting enzyme activity in the conscious rat. Expressed as Inhibition of AI pressor response at 2 hr at a dose of 12.8 mg/kg po; set-up: dose 12.8 mg/kg; outline: as §1
[10] = target: T1, Angiotensin-converting enzyme (Rattus norvegicus); test: Compound was tested for plasma inhibition of Angiotensin I converting enzyme activity in the conscious rat. Expressed as Inhibition of AI pressor response at 6 hr at a dose of 12.8 mg/kg po; set-up: dose 12.8 mg/kg; outline: as §2
[11] = target: T1, Angiotensin-converting enzyme (Rattus norvegicus); test: Compound was tested for plasma inhibition of Angiotensin I converting enzyme activity in the conscious rat. Expressed as Inhibition of AI pressor response at 1 hr at a dose of 12.8 mg/kg po; set-up: dose 12.8 mg/kg; outline: as §1
[12] = target: T1, Angiotensin-converting enzyme (Rattus norvegicus); test: Compound was tested for plasma inhibition of Angiotensin I converting enzyme activity in the conscious rat. Expressed as Inhibition of AI pressor response at 4 hr at a dose of 12.8 mg/kg po; set-up: dose 12.8 mg/kg; outline: as §1
[13] = target: T1, Angiotensin-converting enzyme (Rattus norvegicus); test: Compound was tested for plasma inhibition of Angiotensin I converting enzyme activity in the conscious rat. Expressed as Inhibition of AI pressor response at 1 hr at a dose of 10 mg/kg po; set-up: dose 10 mg/kg; outline: as §1
[14] = target: T1, Angiotensin-converting enzyme (Rattus norvegicus); test: Compound was tested for plasma inhibition of Angiotensin I converting enzyme activity in the conscious rat. Expressed as Inhibition of AI pressor response at 6 hr at a dose of 10 mg/kg po; set-up: dose 10 mg/kg; outline: as §2
[15] = target: T1, Angiotensin-converting enzyme (Rattus norvegicus); test: Compound was tested for plasma inhibition of Angiotensin I converting enzyme activity in the conscious rat. Expressed as Inhibition of AI pressor response at 4 hr at a dose of 10 mg/kg po; set-up: dose 10 mg/kg; outline: as §1
[16] = target: T1, Angiotensin-converting enzyme (Rattus norvegicus); test: Compound was tested for plasma inhibition of Angiotensin I converting enzyme activity in the conscious rat. Expressed as Inhibition of AI pressor response at 2 hr at a dose of 10 mg/kg po; set-up: dose 10 mg/kg; outline: as §1
[17] = target: T1, Angiotensin-converting enzyme (Rattus norvegicus); test: Compound was tested for plasma inhibition of Angiotensin I converting enzyme activity in the conscious rat. Expressed as Inhibition of AI pressor response at 2 hr at a dose of 12.7 mg/kg po; set-up: dose 12.7 mg/kg; outline: as §1
[18] = target: T1, Angiotensin-converting enzyme (Rattus norvegicus); test: Compound was tested for plasma inhibition of Angiotensin I converting enzyme activity in the conscious rat. Expressed as Inhibition of AI pressor response at 6 hr at a dose of 12.7 mg/kg po; set-up: dose 12.7 mg/kg; outline: as §2
[19] = target: T1, Angiotensin-converting enzyme (Rattus norvegicus); test: Compound was tested for plasma inhibition of Angiotensin I converting enzyme activity in the conscious rat. Expressed as Inhibition of AI pressor response at 1 hr at a dose of 12.7 mg/kg po; set-up: dose 12.7 mg/kg; outline: as §1
[20] = target: T1, Angiotensin-converting enzyme (Rattus norvegicus); test: Compound was tested for plasma inhibition of Angiotensin I converting enzyme activity in the conscious rat. Expressed as Inhibition of AI pressor response at 4 hr at a dose of 12.7 mg/kg po; set-up: dose 12.7 mg/kg; outline: as §1

SMILES: CCOC(=O)[C@H](Cc1ccc(OC)cc1)NC(=O)C1(NC(=O)[C@H](SC(=O)COC)C(C)C)CCCC1
- inhibition [1]: 91%
- inhibition [2]: 52%
- inhibition [3]: 76%
- inhibition [4]: 81%

SMILES: CCCCOC(=O)[C@H](Cc1ccc(O)cc1)NC(=O)C1(NC(=O)[C@H](SC(=O)C(C)C)C(C)C)CCCC1
- inhibition [5]: 27%
- inhibition [6]: 16%
- inhibition [7]: 25%

SMILES: CCCCOC(=O)[C@H](Cc1ccc(O)cc1)NC(=O)C1(NC(=O)[C@H](SC(=O)CCC)C(C)C)CCCC1
- inhibition [5]: 82%
- inhibition [6]: 85%
- inhibition [8]: 69%
- inhibition [7]: 76%

SMILES: CCOC(=O)[C@H](Cc1ccc(O)cc1)NC(=O)C1(NC(=O)[C@H](SC(=O)C(C)(C)C)C(C)C)CCCC1
- inhibition [9]: 17%
- inhibition [10]: 19%
- inhibition [11]: 8%
- inhibition [12]: 14%

SMILES: CCOC(=O)[C@H](Cc1ccc(OC(C)=O)cc1)NC(=O)C1(NC(=O)[C@H](SC(C)=O)C(C)C)CCCC1
- inhibition [9]: 52%
- inhibition [10]: 16%
- inhibition [11]: 64%
- inhibition [12]: 31%

SMILES: CCOC(=O)[C@H](Cc1ccc(O)cc1)NC(=O)C1(NC(=O)[C@H](SC(C)=O)C(C)C)CCCC1
- inhibition [13]: 86%
- inhibition [14]: 47%
- inhibition [15]: 83%
- inhibition [16]: 81%

SMILES: CCOC(=O)[C@H](Cc1ccc(OC(=O)CC)cc1)NC(=O)C1(NC(=O)[C@H](SC(C)=O)C(C)C)CCCC1
- inhibition [5]: 50%
- inhibition [6]: 35%
- inhibition [8]: 4%
- inhibition [7]: 23%

SMILES: CC(=O)S[C@@H](C(=O)NC1(C(=O)N[C@@H](Cc2ccc(O)cc2)C(=O)OC2CCCC2)CCCC1)C(C)C
- inhibition [17]: 51%
- inhibition [18]: 29%
- inhibition [19]: 58%
- inhibition [20]: 33%
